Measured values: PubChem BioAssay
Activity calls are given as the source filed them.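 How the source made its calls, unless noted: active means GFP response above 150% of the DMSO level; inconclusive means fewer than 70 events counted for a yeast strain; inactive means the rest.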

Key:
[1] = RPL19A-GFP modulators, yeast TOR pathway, confirmation, cell-based, S. cerevisiae, flow cytometry, cherry picks, mother/daughter gates (AID 2270;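 active means GFP response below 50% of the DMSO control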); conditions: S. cerevisiae RPL19A-GFP strain, 3 h, at 10 µM, stronger effect = lower value, 100 = same GFP as DMSO wells
[2] = LAP4-GFP expression modulators in yeast, confirmation, cell-based, cherry picks, flow cytometry, mother/daughter gates (AID 2271;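 active means GFP response above 150% of the DMSO control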;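 further: ratio of sample to DMSO plate mean so 100% equals DMSO level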); conditions: S. cerevisiae LAP4-GFP strain, 3 h, at 10 µM, stronger effect = higher value, 100 means same as DMSO control
Summary of the method: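 System: Alexa 633-stained baker's yeast GFP-fusion strain; quantity: 0.2 OD600 cells; timing: compound exposure 3 h at 30 °C, end-over-end rotation; detection: HT flow cytometry, GFP fluorescence channel; measure: per-gate (all, mother, daughter) GFP response vs DMSO; control set: DMSO-only negative wells, rapamycin 400 ng/mL positive wells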

[3] = modulators of MEP2-GFP levels in yeast, confirmation, S. cerevisiae, flow cytometry GFP, cherry picks (AID 2272;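 active means GFP response above 150% of the DMSO control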;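 further: ratio of well signal to plate DMSO mean so 100% equals DMSO level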); conditions: S. cerevisiae MEP2-GFP strain, 3 h, at 10 µM, stronger effect = higher value
[4] = AGP1-GFP expression modulators, hit retest, confirmation, cell-based, flow cytometry, S. cerevisiae, cherry picks (AID 2273);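 further: median GFP channel fluorescence over the whole cell population gate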; conditions: S. cerevisiae AGP1-GFP strain, 3 h, at 10 µM
[5] = modulators of CIT2-GFP expression in yeast, confirmation, S. cerevisiae, GFP fusion, cherry picks, mother/daughter gates (AID 2274); conditions: S. cerevisiae CIT2-GFP strain, flow cytometry, 3 h, at 10 µM, stronger effect = higher value
[6] = measured here: daughter cell gate
[7] = measured here: mother cell gate
[8] = measured here: daughter cell gate response
[9] = measured here: mother cell gate response

SMILES | GFP response vs DMSO [1] | GFP response vs DMSO [1, 6] [%] | GFP response vs DMSO [1, 7] [%] | GFP response relative to DMSO [2] | GFP response relative to DMSO [2, 8] [%] | GFP response relative to DMSO [2, 9] [%] | GFP response vs DMSO [3] | GFP response, % of DMSO [4] | GFP response, % of DMSO [5] | GFP response, % of DMSO [5, 6] [%] | GFP response, % of DMSO [5, 7] [%]
COc1ccc(CCN2C(=O)c3cccc4cccc(c34)C2=O)cc1OC | 104% (inactive) | 100 | 104 | 95.7% (inactive) | 99.1 | 97.3 | 101% (inactive) | 105% (inactive) | 100% (inactive) | 101 | 96.8
Cc1ccc(NC(=O)ON=C2CCCC2)cc1 | 101% (inactive) | 104 | 93.5 | 122% (inactive) | 115 | 121 | 109% (inactive) | 68.9% (inactive) | 167% (active) | 150 | 167
O=C(NCc1ccc2c(c1)OCO2)c1nc(S(=O)(=O)Cc2ccccc2)ncc1Cl | 97.8% (inactive) | 96.2 | 97.4 | 109% (inactive) | 102 | 109 | 99.5% (inactive) | 94.5% (inactive) | 99.3% (inactive) | 98.3 | 96.8
O=C(/C=C/c1ccccc1)Nc1ncn[nH]1 | 97.4% (inactive) | 97.3 | 96 | 135% (inactive) | 125 | 137 | 102% (inactive) | 98% (inactive) | 97.8% (inactive) | 100 | 94.5
CCOC(=O)c1cc2c(=O)n3ccccc3nc2n(CCOC)c1=NC(=O)C(C)(C)C | 99.4% (inactive) | 99.1 | 97.3 | 94.4% (inactive) | 92.6 | 94.1 | 99% (inactive) | 103% (inactive) | 94.4% (inactive) | 93.8 | 93.2
Cc1nc(Sc2ccc(Cl)cc2)c(C#N)c(C)c1[N+](=O)[O-] | 100% (inactive) | 100 | 98.2 | 91.8% (inactive) | 94.4 | 91.3 | 108% (inactive) | 94.3% (inactive) | 104% (inactive) | 105 | 103
Cc1cc(NC(c2ccc(Cl)cc2)c2ccc3cccnc3c2O)no1 (centres undefined) | 97.8% (inactive) | 97.4 | 97.6 | 108% (inactive) | 104 | 113 | 100% (inactive) | 94.5% (inactive) | 98.3% (inactive) | 99.1 | 98.5
CCOC(=O)C1CCCN(c2c(C(=O)c3ccccc3)cnc3ccccc23)C1 (centres undefined) | 99.3% (inactive) | 98.8 | 102 | 91.9% (inactive) | 90.7 | 89.7 | 97.5% (inactive) | 101% (inactive) | 104% (inactive) | 104 | 101
Cc1ccc(-c2nc(NC(=O)c3nn(C)cc3[N+](=O)[O-])sc2C)cc1 | 100% (inactive) | 97.3 | 101 | 98.7% (inactive) | 97.2 | 101 | 102% (inactive) | 101% (inactive) | 96.5% (inactive) | 91.5 | 97.7
O=[N+]([O-])c1ccc(Sc2nc3ccccc3o2)c([N+](=O)[O-])c1 | 93.5% (inactive) | 93.4 | 92 | 157% (active) | 151 | 158 | 114% (inactive) | 96% (inactive) | 108% (inactive) | 109 | 100
N/C(=N\OC(=O)c1cccc(Br)c1)c1ccccc1 | 97.2% (inactive) | 96.4 | 93.6 | 137% (inactive) | 123 | 143 | 105% (inactive) | 64.6% (inactive) | 140% (inactive) | 121 | 140
CCCc1nnc(NC(=O)c2nc(S(=O)(=O)Cc3cccc(C)c3)ncc2Cl)s1 | 95.1% (inactive) | 96.4 | 95.2 | 106% (inactive) | 102 | 107 | 103% (inactive) | 101% (inactive) | 97.2% (inactive) | 99.3 | 98.2
O=[N+]([O-])c1cc(CN2CCN(c3cccc(C(F)(F)F)c3)CC2)c2cccnc2c1O | 112% (inactive) | 96.4 | 104 | 234% (active) | 229 | 216 | 145% (inactive) | 116% (inactive) | 138% (inactive) | 117 | 131
O=[N+]([O-])c1ccc(-c2cn3nc(-c4ccccc4)c(-c4ccccc4)nc3n2)cc1 | 102% (inactive) | 101 | 96.2 | 115% (inactive) | 115 | 114 | 227% (active) | 106% (inactive) | 109% (inactive) | 106 | 108
CCOC(=O)Cc1csc(NC(=O)c2sc3nc4ccc(C)cc4cc3c2N)n1 | 98.8% (inactive) | 98.1 | 100 | 91.4% (inactive) | 91 | 95.2 | 102% (inactive) | 96.7% (inactive) | 92.6% (inactive) | 94.8 | 92.3
Cc1ccc(NC(=O)c2ccc([N+](=O)[O-])o2)cc1C | 100% (inactive) | 104 | 95.8 | 128% (inactive) | 111 | 127 | 110% (inactive) | 99.8% (inactive) | 100% (inactive) | 105 | 96
COc1ccc(C2CC(c3c(-c4ccccc4)c4cc(Cl)ccc4[nH]c3=O)=NN2S(C)(=O)=O)cc1 (centres undefined) | 100% (inactive) | 99.1 | 102 | 99.2% (inactive) | 97.6 | 97.2 | 100% (inactive) | 99.9% (inactive) | 99.7% (inactive) | 101 | 99.7
Cc1ccc(N2C(=O)C3C4C=CC(CNC(=S)N5CCN(c6cccc(C)c6)C(C)C5)(O4)C3C2=O)cc1 (centres undefined) | 97.3% (inactive) | 97.3 | 96.7 | 92.9% (inactive) | 92.9 | 94.4 | 103% (inactive) | 103% (inactive) | 100% (inactive) | 97.6 | 100
Cc1[nH]n(-c2ccccc2)c(=O)c1/C=N/Nc1nncc(-c2ccccc2)n1 | 88.1% (inactive) | 85.8 | 88.9 | 149% (inactive) | 137 | 151 | 108% (inactive) | 110% (inactive) | 86% (inactive) | 84.1 | 83.8
COc1cc(N2C(=O)C=CC2=O)c(OC)cc1Cl | 85.7% (inactive) | 90 | 75 | 303% (active) | 211 | 272 | 133% (inactive) | 108% (inactive) | 90% (inactive) | 96.5 | 79.4
COc1cc(/C=C2\C(=O)N(CCC#N)N=C2C)c(Br)cc1OC(C)C | 105% (inactive) | 103 | 102 | 165% (active) | 145 | 168 | 107% (inactive) | 100% (inactive) | 93.9% (inactive) | 94.8 | 90.2
CCCN1C(=O)c2cccc3c(N4CCCCC4)ccc(c23)C1=O | 98.7% (inactive) | 99.8 | 98.2 | 98.9% (inactive) | 101 | 99.5 | 103% (inactive) | 104% (inactive) | 103% (inactive) | 105 | 103
COc1ccc(C(=O)/C=C/c2ccccc2C(F)(F)F)cc1 | 100% (inactive) | 99.1 | 99.5 | 99.2% (inactive) | 99.2 | 98.3 | 100% (inactive) | 99.7% (inactive) | 107% (inactive) | 106 | 107
N#C/C(=C\c1c(N2CCCCC2)nc2ccccn2c1=O)C(=O)NCc1ccco1 | 98.7% (inactive) | 98.8 | 99.5 | 97.7% (inactive) | 97.9 | 96.5 | 97.5% (inactive) | 99.7% (inactive) | 99.3% (inactive) | 100 | 96.8
